What was measured:
Mus musculus [1] = test: Percent increase in life span of DBA2 mice after inoculation with L1210 leukemia intravenously at a dose of 2.5 mg/kg per day; type: functional; conditions: route intravenous
Procedure, shortened: (§1)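 Female DBA2 mice inoculated iv on day 0 with 10^4 L1210 cells; drugs given iv as sulfate salts in physiological saline, mostly once on day 1. %ILS from all deaths and survivors as (T/C × 100) − 100; survivors scored on days 30 and 60.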

Mus musculus [2] = test: Percent increase in life span of DBA2 mice after inoculation with L1210 leukemia intravenously at a dose of 1 mg/kg per day; type: functional; conditions: route intravenous
Mus musculus [3] = test: Percent increase in life span of DBA2 mice after inoculation with L1210 leukemia intravenously at a dose of 3 mg/kg per day; type: functional; conditions: route intravenous; procedure, shortened: as §1
Mus musculus [4] = test: Number of survivors of DBA2 mice on 60th day after inoculation with L1210 leukemia cell line intravenously at a dose of 2.5 mg/kg/day; 0/10; type: functional; conditions: route intravenous
Mus musculus [5] = test: Percent increase in life span of BDF1 mice after inoculation with P388 leukemia cells intraperitoneally at a dose of 0.22 mg/kg per day for 1-9 scheduled days; conditions: P388, ip
Mus musculus [6] = test: Percent increase in life span of DBA2 mice after inoculation with L1210 leukemia intravenously at a dose of 5.5 mg/kg per day; type: functional; conditions: route intravenous
Mus musculus [7] = test: Number of survivors of DBA2 mice on 30th day after inoculation with L1210 leukemia cell line intravenously at a dose of 0.5 mg/kg/day; 0/10; type: functional; conditions: route intravenous
Mus musculus [8] = test: Percent increase in life span at dose 2 mg/kg/day in 10 mice implanted with P388 leukemia cell line; type: functional
Procedure, shortened: (§2)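 Female DBA2 mice inoculated iv on day 0 with 10^4 P388 cells; single iv treatment on day 1 with drug as sulfate salt in physiological saline. Survival followed; %ILS from all deaths and survivors as (T/C × 100) − 100, maximal MST 30 days; survivors counted on days 30 and 60. Most experiments confirmed three times.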

Mus musculus [9] = test: Number of survivors of DBA2 mice on 60th day after inoculation with L1210 leukemia cell line intraperitoneally at a dose of 0.22 mg/kg/day; 0/10; type: functional; conditions: route intraperitoneal
Mus musculus [10] = test: Number of survivors of DBA2 mice on 60th day after inoculation with L1210 leukemia cell line intraperitoneally at a dose of 3 mg/kg/day; 0/10; type: functional; conditions: route intraperitoneal
Mus musculus [11] = test: Number of survivors of DBA2 mice on 60th day after inoculation with L1210 leukemia cell line intraperitoneally at a dose of 2 mg/kg/day; 0/10; type: functional; conditions: route intraperitoneal
Mus musculus [12] = test: Percent increase in life span of BDF1 mice after inoculation with P388 leukemia intraperitoneally at a dose of 2.5 mg/kg per day; conditions: P388, ip
Mus musculus [13] = test: Percent increase in life span of BDF1 mice after inoculation with P388 leukemia intraperitoneally at a dose of 6 mg/kg per day; conditions: P388, ip
Mus musculus [14] = test: Percent increase in life span of BDF1 mice after inoculation with P388 leukemia intraperitoneally at a dose of 3 mg/kg per day; conditions: P388, ip
Mus musculus [15] = test: Number of survivors on 60th day at dose 2.5 mg/kg/day in 7 mice implanted with P388 leukemia cell line for 1,8,15 scheduled days from Exp-2; 0/11; type: functional
Mus musculus [16] = test: Number of survivors on 60th day at dose 3 mg/kg/day in 10 mice implanted with P388 leukemia cell line; 0/10; type: functional
Mus musculus [17] = test: Number of survivors on 60th day at dose 5 mg/kg/day in 10 mice implanted with P388 leukemia cell line; 0/10; type: functional
Mus musculus [18] = test: Number of survivors on 60th day at dose 2.5 mg/kg/day in 10 mice implanted with P388 leukemia cell line for 1st scheduled day; 0/10; type: functional
Mus musculus [19] = test: Percent increase in life span of BDF1 mice after inoculation with P388 leukemia cells intraperitoneally at a dose of 0.30 mg/kg per day for 1-9 scheduled days; conditions: P388, ip
Mus musculus [20] = test: Number of survivors on 60th day at dose 4 mg/kg/day in 10 mice implanted with P388 leukemia cell line for 1st scheduled day; 0/10; type: functional
Mus musculus [21] = test: Number of survivors on 60th day at dose 8 mg/kg/day in 10 mice implanted with P388 leukemia cell line; 0/10; type: functional; procedure, shortened: as §2
Mus musculus [22] = test: Percent increase in life span at dose 3 mg/kg/day in 10 mice implanted with P388 leukemia cell line; type: functional; procedure, shortened: as §2
Mus musculus [23] = test: Number of survivors on 60th day at dose 7 mg/kg/day in 9 mice implanted with P388 leukemia cell line;0/9; type: functional
[24] = Acute iv toxicity against CD1 strain of 40 mice after 4 doses of injection; type: organism-based; conditions: CD1, mouse, in vivo
Procedure, shortened: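 Acute toxicity in Swiss, CD1 or NMRI mice. Drugs given iv as sulfate salts. LD50 taken at day 14 from several dose levels, with 40–[…] mice per drug and strain.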

Mus musculus [25] = test: Number of survivors of DBA2 mice on 60th day after inoculation with L1210 leukemia cell line intraperitoneally at a dose of 4 mg/kg/day; 0/10; type: functional; conditions: route intraperitoneal
Mus musculus [26] = test: Number of survivors of DBA2 mice on 60th day after inoculation with L1210 leukemia cell line intravenously at a dose of 6 mg/kg/day; 0/10; type: functional; conditions: route intravenous
Mus musculus [27] = test: Percent increase in life span of DBA2 mice after inoculation with L1210 leukemia intravenously at a dose of 8 mg/kg per day; type: functional; conditions: route intravenous; procedure, shortened: as §1
Mus musculus [28] = test: Number of survivors of DBA2 mice on 30th day after inoculation with L1210 leukemia cell line intravenously at a dose of 8 mg/kg/day; 0/10; type: functional; conditions: route intravenous
Mus musculus [29] = test: Percent increase in life span at dose 9 mg/kg/day in 10 mice implanted with P388 leukemia cell line; type: functional; procedure, shortened: as §2
Mus musculus [30] = test: Percent increase in life span of DBA2 mice after inoculation with L1210 leukemia intravenously at a dose of 6 mg/kg per day; type: functional; conditions: route intravenous; procedure, shortened: as §1
Mus musculus [31] = test: Number of survivors of DBA2 mice on 60th day after inoculation with L1210 leukemia cell line intravenously at a dose of 8 mg/kg/day; 0/10; type: functional; conditions: route intravenous
Mus musculus [32] = test: Number of survivors on 60th day at dose 4 mg/kg/day in 10 mice implanted with P388 leukemia cell line; 0/9; type: functional
Mus musculus [33] = test: Percent increase in life span at dose 70 mg/kg/day in 10 mice implanted with P388 leukemia cell line; type: functional; procedure, shortened: as §2
Mus musculus [34] = test: Number of survivors of DBA2 mice on 30th day after inoculation with L1210 leukemia cell line intravenously at a dose of 55 mg/kg/day; 0/10; type: functional; conditions: route intravenous
Mus musculus [35] = test: Number of survivors on 60th day at dose 55 mg/kg/day in 10 mice implanted with P388 leukemia cell line; 1/10; type: functional
Mus musculus [36] = test: Number of survivors on 60th day at dose 70 mg/kg/day in 10 mice implanted with P388 leukemia cell line; 0/11; type: functional
Mus musculus [37] = test: Percent increase in life span of DBA2 mice after inoculation with L1210 leukemia intravenously at a dose of 60 mg/kg per day; type: functional; conditions: route intravenous; procedure, shortened: as §1

Structure (SMILES) | ILS at 2.5 mg/kg/day (Mus musculus [1]) [%] | ILS at 3 mg/kg/day (Mus musculus [3]) [%] | Survivors (Mus musculus [4]) | ILS at 2 mg/kg/day (Mus musculus [8]) [%] | Survivors (Mus musculus [10]) | Survivors (Mus musculus [11]) | ILS at 6 mg/kg/day (Mus musculus [13]) [%] | ILS at 3 mg/kg/day (Mus musculus [14]) [%] | Survivors (Mus musculus [16]) | Survivors (Mus musculus [17]) | Survivors (Mus musculus [20]) | Survivors (Mus musculus [21]) | ILS at 3 mg/kg/day (Mus musculus [22]) [%] | LD50 [24] [mg/kg] | Survivors (Mus musculus [26]) | ILS at 8 mg/kg/day (Mus musculus [27]) [%] | Survivors (Mus musculus [28]) | ILS at 9 mg/kg/day (Mus musculus [29]) [%] | ILS at 6 mg/kg/day (Mus musculus [30]) [%] | Survivors (Mus musculus [31]) | further results
CC[C@]1(O)C[C@H]2CN(CCc3c([nH]c4ccccc34)[C@@](C(=O)OC)(c3cc4c(cc3OC)N(C=O)[C@H]3[C@@](O)(C(=O)OC)[C@H](OC(C)=O)[C@]5(CC)C=CCN6CC[C@]43[C@@H]65)C2)C1 [VINCRISTINE] | 30 | 28.8 | 0 | -46 | – | – | – | – | – | – | – | – | – | – | – | – | – | – | – | – | ILS at 1 mg/kg/day (Mus musculus [2]): 10.7%; ILS at 0.22 mg/kg/day (Mus musculus [5]): 146%; ILS at 5.5 mg/kg/day (Mus musculus [6]): 26.6%; Survivors (Mus musculus [7]): 0; Survivors (Mus musculus [9]): 0
CC[C@]1(O)C[C@@H]2CN(CCc3c([nH]c4ccccc34)[C@@](C(=O)OC)(c3cc4c(cc3OC)N(C)[C@H]3[C@@](O)(C(N)=O)[C@H](O)[C@]5(CC)C=CCN6CC[C@]43[C@@H]65)C2)C1 [VINDESINE] | 13.3 | – | 0 | 27.1 | 0 | 0 | -47 | 89 | 0 | 0 | 0 | 0 | 23 | – | – | – | – | – | – | – | ILS at 2.5 mg/kg/day (Mus musculus [12]): 150%; Survivors (Mus musculus [15]): 0; Survivors (Mus musculus [18]): 0; ILS at 0.3 mg/kg/day (Mus musculus [19]): 95%
CC[C@]1(O)C[C@@H]2CN(CCc3c([nH]c4ccccc34)[C@@](C(=O)OC)(c3cc4c(cc3OC)N(C)[C@H]3[C@@](O)(C(=O)OC)[C@H](OC(C)=O)[C@]5(CC)C=CCN6CC[C@]43[C@@H]65)C2)C1 [VINBLASTINE] | – | 30.3 | – | – | 0 | 0 | -61 | 63 | 0 | 0 | 0 | – | 30.8 | 28 | 0 | 57.6 | 0 | 49.5 | 24.7 | 0 | Survivors (Mus musculus [23]): 0; Survivors (Mus musculus [25]): 0
CCOC(=O)[C@@H](NC(=O)[C@@]1(O)[C@H](O)[C@]2(CC)C=CCN3CC[C@@]4(c5cc([C@@]6(C(=O)OC)C[C@H]7C[N@](CCc8c6[nH]c6ccccc86)C[C@](O)(CC)C7)c(OC)cc5N(C)[C@@]14C)[C@@H]32)[C@@H](C)CC | – | – | – | – | – | – | – | – | – | – | – | 0 | – | – | 0 | 49 | 0 | 34 | 41.3 | 0 | Survivors (Mus musculus [32]): 0
CCOC(=O)[C@H](Cc1c[nH]c2ccccc12)NC(=O)[C@@]1(O)[C@H](O)[C@]2(CC)C=CCN3CC[C@@]4(c5cc([C@@]6(C(=O)OC)C[C@H]7C[N@](CCc8c6[nH]c6ccccc86)C[C@](O)(CC)C7)c(OC)cc5N(C)[C@@]14C)[C@@H]32 | – | – | – | – | – | – | – | – | – | – | – | – | – | 110 | – | – | – | – | – | – | ILS at 70 mg/kg/day (Mus musculus [33]): 160%; Survivors (Mus musculus [34]): 0; Survivors (Mus musculus [35]): 1; Survivors (Mus musculus [36]): 0; ILS at 60 mg/kg/day (Mus musculus [37]): 58%
